The source made the active and inactive calls. The rule behind the calls is not given here.

The target in data set [1] is Tyrosine-protein kinase JAK1 (Homo sapiens) (UniProt P23458). Description: Inhibition of recombinant human JAK1 (866 to end residues) at 1 uM using GEEPLYWSFPAKKK as substrate measured after 40 mins in presence of [gamma33P]ATP by scintillation counting method relative to control.
The target of data set [2] is cGMP-dependent protein kinase 1 (Homo sapiens) (UniProt Q13976). As to the kind of experiment: Inhibition of recombinant full-length human PKG1beta at 1 uM using RRRLSFAEPG as substrate measured after 40 mins in presence of [gamma33P]ATP by scintillation counting method relative to control.
Chain of cGMP-dependent protein kinase 1 (Homo sapiens) (Q13976 whole entry, the tested form may be a part): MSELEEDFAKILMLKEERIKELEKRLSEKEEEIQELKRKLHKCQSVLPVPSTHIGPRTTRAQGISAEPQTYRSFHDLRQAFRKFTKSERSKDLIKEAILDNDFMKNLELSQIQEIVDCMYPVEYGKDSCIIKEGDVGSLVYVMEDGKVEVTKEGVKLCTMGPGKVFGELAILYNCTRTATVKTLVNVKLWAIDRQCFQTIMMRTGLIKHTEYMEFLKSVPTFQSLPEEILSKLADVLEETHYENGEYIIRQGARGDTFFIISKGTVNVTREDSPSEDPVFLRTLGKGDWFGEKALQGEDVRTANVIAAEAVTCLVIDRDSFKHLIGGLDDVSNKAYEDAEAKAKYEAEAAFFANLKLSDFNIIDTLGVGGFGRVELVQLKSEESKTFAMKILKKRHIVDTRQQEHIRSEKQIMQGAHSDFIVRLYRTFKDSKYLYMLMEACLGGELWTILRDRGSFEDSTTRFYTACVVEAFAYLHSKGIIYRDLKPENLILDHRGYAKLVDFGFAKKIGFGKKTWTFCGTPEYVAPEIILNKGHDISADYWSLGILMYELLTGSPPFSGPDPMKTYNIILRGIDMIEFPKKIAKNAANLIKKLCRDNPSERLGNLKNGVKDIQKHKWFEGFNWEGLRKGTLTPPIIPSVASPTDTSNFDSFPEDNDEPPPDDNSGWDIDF
The target of data set [3] is TRAF2 and NCK-interacting protein kinase (Homo sapiens) (UniProt Q9UKE5). Description: Inhibition of human TNIK (1 to 367 residues) at 1 uM using RLGRDKYKTLRQIRQ as substrate measured after 40 mins in presence of [gamma33P]ATP by scintillation counting method relative to control. In outline: (§1)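 Percent inhibition of kinase activity at a single compound concentration, measured by the outsourced Eurofins KinaseProfiler panel. Values are the mean of two independent experiments.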

The next data set relates to CCRF-CEM. As to the kind of experiment: Antiproliferative activity against human CCRF-CEM cells assessed as inhibition of cell viability after 72 hrs by CCK-8 assay. It is filed as functional, cell-based. In outline:
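Cells kept at 37 °C, 5% CO2 in DMEM or RPMI-1640 with 10% FBS and 1% penicillin/streptomycin, then seeded at 3000 cells/well (adherent) or 10,000 cells/well (suspension). Exposed to a range of concentrations for 72 h. CCK-8 added for 1-4 h before reading A450. […] Three independent experiments.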

Data set [4] addresses Mitogen-activated protein kinase kinase kinase 7 (Homo sapiens) (UniProt O43318). Description: Inhibition of human TAK1 (1 to 303 residues) at 1 uM using casein as substrate measured after 40 mins in presence of [gamma33P]ATP by scintillation counting method relative to control. In outline:
as §1

The target of data set [5] is Serine/threonine-protein kinase STK11 (Homo sapiens) (UniProt Q15831). As to the kind of experiment: Inhibition of recombinant full-length human LKB1 at 1 uM using LSNLYHQGKFLQTFCGSPLYRRR as substrate measured after 40 mins in presence of [gamma33P]ATP by scintillation counting method relative to control.
Chain of Serine/threonine-protein kinase STK11 (Homo sapiens) (Q15831 whole entry): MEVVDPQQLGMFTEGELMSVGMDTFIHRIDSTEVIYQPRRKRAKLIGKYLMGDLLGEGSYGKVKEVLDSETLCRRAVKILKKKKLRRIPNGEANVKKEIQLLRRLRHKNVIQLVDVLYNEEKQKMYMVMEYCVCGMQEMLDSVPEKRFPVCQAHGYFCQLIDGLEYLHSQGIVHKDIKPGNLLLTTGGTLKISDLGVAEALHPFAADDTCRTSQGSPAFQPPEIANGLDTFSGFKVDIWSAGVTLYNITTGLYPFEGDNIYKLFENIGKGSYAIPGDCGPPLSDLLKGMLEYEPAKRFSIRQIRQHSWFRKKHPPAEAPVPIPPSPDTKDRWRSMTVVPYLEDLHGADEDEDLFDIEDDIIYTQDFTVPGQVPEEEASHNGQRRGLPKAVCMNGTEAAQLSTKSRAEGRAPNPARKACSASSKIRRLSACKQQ
Data set [6] has as its target Phosphatidylinositol 4-phosphate 5-kinase type-1 gamma (Homo sapiens) (UniProt O60331). As to the kind of experiment: Inhibition of recombinant full-length human PIP5K1gamma at 1 uM using phosphatidylinositol 4-phosphate as substrate measured after 40 mins by HTRF assay relative to control.
A short description of data set [7]: Half life in Sprague-Dawley rat liver microsomes at 2 uM in presence of NADPH measured up to 1 hr by HPLC analysis. It is filed as ADME, Microsome. In outline: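 Compound at 2 μM incubated at 37 °C with liver microsomes (1 mg/mL), 3 mM MgCl2 and 0.1 M phosphate buffer pH 7.4; 5 min preincubation, then started with 3 mM NADPH. Aliquots (n = 3) at 0, 10, 20, 30, 45, 60 min quenched with ice-cold acetonitrile, centrifuged, supernatant by HPLC. t1/2 from linear-regression kinetic constant k.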

Data set [8] concerns the target Ephrin type-B receptor 1 (Homo sapiens) (UniProt P54762). As to the kind of experiment: Inhibition of recombinant human EphB1 (564 to end residues) at 1 uM using KVEKIGEGTYGVVYK as substrate measured after 40 mins in presence of [gamma33P]ATP by scintillation counting method relative to control.
The target of data set [9] is Cyclin-dependent kinase 9 (Homo sapiens) (UniProt P50750). As to conditions: 0.25 to 1 uM.
Chain of Cyclin-dependent kinase 9 (Homo sapiens) (P50750 whole entry): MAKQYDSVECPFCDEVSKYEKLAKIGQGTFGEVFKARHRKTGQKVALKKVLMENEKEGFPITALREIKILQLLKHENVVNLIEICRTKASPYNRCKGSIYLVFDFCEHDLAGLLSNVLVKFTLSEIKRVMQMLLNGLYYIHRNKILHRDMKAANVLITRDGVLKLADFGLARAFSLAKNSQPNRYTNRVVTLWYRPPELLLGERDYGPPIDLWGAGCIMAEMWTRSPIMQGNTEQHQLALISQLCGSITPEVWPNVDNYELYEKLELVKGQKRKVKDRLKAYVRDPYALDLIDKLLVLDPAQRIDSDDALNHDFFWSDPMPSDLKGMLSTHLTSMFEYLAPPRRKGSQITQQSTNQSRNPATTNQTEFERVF
Data set [10] has as its target Serine/threonine-protein kinase pim-1 (Homo sapiens) (UniProt P11309). As to the kind of experiment: Inhibition of recombinant full-length human Pim-1 at 1 uM using KKRNRTLTV as substrate measured after 40 mins in presence of [gamma33P]ATP by scintillation counting method relative to control.
For data set [11], the target named is cAMP-dependent protein kinase catalytic subunit alpha (Homo sapiens) (UniProt P17612). As to the kind of experiment: Inhibition of recombinant full-length human PKA at 1 uM using Kemptide as substrate measured after 40 mins in presence of [gamma33P]ATP by scintillation counting method relative to control. The method, boiled down:
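Single-point inhibition at 1 µM was measured in the Eurofins KinaseProfiler panel. Values are the mean of two independent experiments.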

The target of data set [12] is Tyrosine-protein kinase Fes/Fps (Homo sapiens) (UniProt P07332). As to the kind of experiment: Inhibition of recombinant human FES (2 to end residues) at 1 uM using poly(Glu, Tyr) 4:1 as substrate measured after 40 mins in presence of [gamma33P]ATP by scintillation counting method relative to control.
Data set [13] concerns the target Macrophage-stimulating protein receptor (Homo sapiens) (UniProt Q04912). Description: Inhibition of human Ron (983 to end residues) at 1 uM using GGMEDIYFEFMGGKKK as substrate measured after 40 mins in presence of [gamma33P]ATP by scintillation counting method relative to control. The method, boiled down: as §1
In data set [14] the test system is NCI-H1299. Description: Downregulation of cyclin T1 expression in human H1299 cells at 0.25 to 1 uM after 24 hrs by Western blot analysis. The class given is functional, cell-based. The method, boiled down: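 A549 and H1299 cells treated for 24 h with serial dilutions alongside a DMSO control. Protein extracts resolved and immunoblotted.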
Data set [15] concerns the target G protein-coupled receptor kinase 6 (Homo sapiens) (UniProt P43250). Description: Inhibition of recombinant full-length human GRK6 at 1 uM using casein as substrate measured after 40 mins in presence of [gamma33P]ATP by scintillation counting method relative to control.
The target of data set [16] is Serine/threonine-protein kinase mTOR (Homo sapiens) (UniProt P42345). Description: Inhibition of recombinant full-length human mTOR at 1 uM after 40 mins in presence of [gamma33P]ATP by scintillation counting method relative to control.
Data set [17] deals with A549. Description: Induction of apoptosis in human A549 cells assessed as late apoptotic cells at 0.25 uM after 48 hrs by AnnexinV-FITC/PI staining-based flow cytometric analysis (reference value: 7.66%). It is filed as functional.
The test system of data set [18] is A549. Description: Downregulation of SOX2 in human A549 cells at 0.25 to 1 uM by Western blot analysis. It is filed as functional, cell-based.
Data set [19] concerns NCI-H1299. Description: Antiproliferative activity against human H1299 cells assessed as inhibition of cell viability at 10 uM after 72 hrs by CCK-8 assay relative to control. It is filed as functional. To be noted: NCI-H1299, 72 h. In outline: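 Single-concentration viability screen using CCK-8. Cells were seeded at 3000/well and treated for 72 h. A450 read after 1-4 h with reagent. Percent inhibition calculated against untreated control and blank wells as (Ac−As)/(Ac−Ab)×100%.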

Data set [20] has as its target Phosphatidylinositol 5-phosphate 4-kinase type-2 alpha (Homo sapiens) (UniProt P48426). As to the kind of experiment: Inhibition of recombinant full-length human PIP4K2alpha at 1 uM using phosphatidylinositol 5-phosphate as substrate measured after 40 mins by HTRF assay relative to control.
Data set [21] has as its target Cyclin-dependent kinase 9 (Homo sapiens) (UniProt P50750). To be noted: A549, 0.25 to 1 uM.

Chain of Serine/threonine-protein kinase pim-1 (Homo sapiens) (P11309 whole entry, looked up): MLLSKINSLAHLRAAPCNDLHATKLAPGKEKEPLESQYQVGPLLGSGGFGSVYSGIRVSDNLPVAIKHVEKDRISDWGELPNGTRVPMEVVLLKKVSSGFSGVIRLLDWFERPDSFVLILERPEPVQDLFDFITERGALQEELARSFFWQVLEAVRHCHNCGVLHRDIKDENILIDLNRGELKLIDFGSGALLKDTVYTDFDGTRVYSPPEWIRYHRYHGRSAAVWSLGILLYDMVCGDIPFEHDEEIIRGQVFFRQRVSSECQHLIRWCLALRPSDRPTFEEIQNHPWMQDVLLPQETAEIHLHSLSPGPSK
Chain of Ephrin type-B receptor 1 (Homo sapiens) (P54762 whole entry): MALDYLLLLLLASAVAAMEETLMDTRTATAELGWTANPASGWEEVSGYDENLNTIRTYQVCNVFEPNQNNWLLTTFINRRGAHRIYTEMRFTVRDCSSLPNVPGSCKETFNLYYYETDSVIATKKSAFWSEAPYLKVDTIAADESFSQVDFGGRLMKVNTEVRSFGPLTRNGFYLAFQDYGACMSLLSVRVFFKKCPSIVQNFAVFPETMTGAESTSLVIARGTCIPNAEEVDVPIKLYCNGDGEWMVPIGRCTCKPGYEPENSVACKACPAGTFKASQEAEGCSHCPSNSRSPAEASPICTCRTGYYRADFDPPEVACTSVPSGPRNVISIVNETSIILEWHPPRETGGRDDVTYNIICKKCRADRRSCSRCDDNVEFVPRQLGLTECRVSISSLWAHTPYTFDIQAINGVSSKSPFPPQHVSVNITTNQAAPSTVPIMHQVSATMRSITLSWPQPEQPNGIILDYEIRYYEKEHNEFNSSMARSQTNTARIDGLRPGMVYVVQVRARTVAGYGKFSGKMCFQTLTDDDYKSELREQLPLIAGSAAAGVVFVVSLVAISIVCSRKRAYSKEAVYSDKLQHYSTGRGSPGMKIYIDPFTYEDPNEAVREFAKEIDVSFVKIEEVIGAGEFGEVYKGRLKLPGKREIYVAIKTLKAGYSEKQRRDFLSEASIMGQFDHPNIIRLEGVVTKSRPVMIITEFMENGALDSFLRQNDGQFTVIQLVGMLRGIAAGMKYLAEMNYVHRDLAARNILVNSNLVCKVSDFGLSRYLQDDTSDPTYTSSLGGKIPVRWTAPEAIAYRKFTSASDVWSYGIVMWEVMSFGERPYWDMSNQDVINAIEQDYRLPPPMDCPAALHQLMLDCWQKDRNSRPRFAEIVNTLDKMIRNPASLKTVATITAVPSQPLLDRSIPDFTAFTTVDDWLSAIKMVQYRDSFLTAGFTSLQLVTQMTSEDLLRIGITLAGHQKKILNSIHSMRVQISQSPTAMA
Chain of Mitogen-activated protein kinase kinase kinase 7 (Homo sapiens) (O43318 whole entry, the tested form may be a part): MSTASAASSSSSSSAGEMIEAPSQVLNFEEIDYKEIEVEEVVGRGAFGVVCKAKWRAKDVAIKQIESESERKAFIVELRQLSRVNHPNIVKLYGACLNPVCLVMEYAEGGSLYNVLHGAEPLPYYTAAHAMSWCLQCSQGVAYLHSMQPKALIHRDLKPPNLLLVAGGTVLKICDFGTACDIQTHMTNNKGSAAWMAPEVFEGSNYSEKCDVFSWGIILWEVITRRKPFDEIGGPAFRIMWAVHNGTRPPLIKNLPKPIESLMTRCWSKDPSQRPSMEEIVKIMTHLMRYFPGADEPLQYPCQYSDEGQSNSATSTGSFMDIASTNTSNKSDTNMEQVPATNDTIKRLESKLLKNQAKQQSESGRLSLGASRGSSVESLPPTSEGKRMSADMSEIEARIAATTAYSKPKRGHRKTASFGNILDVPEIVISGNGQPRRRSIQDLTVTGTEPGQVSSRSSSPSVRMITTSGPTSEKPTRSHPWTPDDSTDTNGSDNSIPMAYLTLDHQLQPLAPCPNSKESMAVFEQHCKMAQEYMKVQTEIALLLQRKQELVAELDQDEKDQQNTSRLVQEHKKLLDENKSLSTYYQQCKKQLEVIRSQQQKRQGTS
Chain of Tyrosine-protein kinase JAK1 (Homo sapiens) (P23458 whole entry): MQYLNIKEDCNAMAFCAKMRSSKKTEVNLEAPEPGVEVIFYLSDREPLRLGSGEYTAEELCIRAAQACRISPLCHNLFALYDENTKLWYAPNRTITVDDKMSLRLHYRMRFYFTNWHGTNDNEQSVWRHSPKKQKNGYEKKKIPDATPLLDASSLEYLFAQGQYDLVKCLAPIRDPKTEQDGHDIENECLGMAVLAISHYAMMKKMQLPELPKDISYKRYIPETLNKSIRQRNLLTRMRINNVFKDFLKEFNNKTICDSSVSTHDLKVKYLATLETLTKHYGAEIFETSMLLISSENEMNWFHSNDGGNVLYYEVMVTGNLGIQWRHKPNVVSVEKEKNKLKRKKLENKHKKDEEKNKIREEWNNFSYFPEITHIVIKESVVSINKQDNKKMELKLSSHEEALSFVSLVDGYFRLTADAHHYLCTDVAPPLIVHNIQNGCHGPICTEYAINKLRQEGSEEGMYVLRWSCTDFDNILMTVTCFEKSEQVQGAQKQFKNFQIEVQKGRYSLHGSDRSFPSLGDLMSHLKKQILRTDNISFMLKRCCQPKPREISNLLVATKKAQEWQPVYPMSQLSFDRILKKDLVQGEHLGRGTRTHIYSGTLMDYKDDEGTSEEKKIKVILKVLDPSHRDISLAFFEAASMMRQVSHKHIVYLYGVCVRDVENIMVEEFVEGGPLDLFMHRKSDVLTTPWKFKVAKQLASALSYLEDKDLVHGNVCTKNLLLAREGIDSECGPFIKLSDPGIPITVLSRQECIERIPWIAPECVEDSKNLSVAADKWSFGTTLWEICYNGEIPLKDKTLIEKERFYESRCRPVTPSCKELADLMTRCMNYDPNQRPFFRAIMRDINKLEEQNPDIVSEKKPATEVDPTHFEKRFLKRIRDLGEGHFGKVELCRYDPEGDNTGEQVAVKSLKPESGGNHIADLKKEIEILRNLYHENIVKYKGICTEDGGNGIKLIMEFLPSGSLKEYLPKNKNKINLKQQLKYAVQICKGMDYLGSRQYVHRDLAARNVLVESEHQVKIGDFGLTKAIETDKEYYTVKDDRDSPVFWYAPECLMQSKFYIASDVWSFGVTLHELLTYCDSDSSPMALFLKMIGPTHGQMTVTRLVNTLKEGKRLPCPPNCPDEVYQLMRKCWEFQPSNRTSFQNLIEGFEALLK
Chain of Phosphatidylinositol 5-phosphate 4-kinase type-2 alpha (Homo sapiens) (P48426 whole entry): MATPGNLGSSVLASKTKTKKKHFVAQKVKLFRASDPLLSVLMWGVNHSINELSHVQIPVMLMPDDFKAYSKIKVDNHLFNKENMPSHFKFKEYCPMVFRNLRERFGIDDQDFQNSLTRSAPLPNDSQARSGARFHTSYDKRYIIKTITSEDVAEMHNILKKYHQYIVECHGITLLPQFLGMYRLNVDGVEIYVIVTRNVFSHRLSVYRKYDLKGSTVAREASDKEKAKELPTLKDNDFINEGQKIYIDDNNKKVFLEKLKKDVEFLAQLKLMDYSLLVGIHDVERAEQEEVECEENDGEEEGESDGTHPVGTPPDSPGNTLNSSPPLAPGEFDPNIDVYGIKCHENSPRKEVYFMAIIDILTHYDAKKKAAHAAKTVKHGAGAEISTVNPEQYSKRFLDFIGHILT

For `CN(C)C(=O)c1cc2cnc(Nc3ccc(NC(=O)CCCCCCCN=C=S)cc3)nc2n1C1CCCC1`, the inhibition in data set [1] was found to be 77%; in data set [2], 0%; in data set [3] it was 69%; in data set [4] it was 79%; in [5], 0%; in data set [6], 0%. Also, the inhibition in data set [8] came out at 9%; in [10], 8%; in data set [11], 1%; in data set [12], 7%; in [13], 72%; in data set [15] it was 5%. The inhibition in [16] is -1%; in data set [20] it was 0%. In addition, the IC50 in the data set with CCRF-CEM was > 10 µM. The half-life at 2 µM in [7] stood at 40.8 min. Moreover, the inhibition entry in [9] and in [21] was “Active” throughout. Also, the outcome in the data set with NCI-H1299 [14] and in the data set on A549 [18] was Active. Further, in the data set on A549 [17], the Activity was determined as 14.5%. Besides, in the data set on NCI-H1299 [19], the inhibition at 10 µM was found to be 98.7%.

These data come from ChEMBL document CHEMBL4376814, “Novel cyclin-dependent kinase 9 (CDK9) inhibitor with suppression of cancer stemness activity against non-small-cell lung cancer” (Eur J Med Chem, 2019).
